This excerpt belongs to a sample that is enriched for hits.
MMP13 inh: blocks human MMP13 activity | P45452 | inhibition, % at 4 µM | MMP-13 fTHP FRET cleavage, Mca fluorescence | actives 0.07% (n = 65,000) | AID 570;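 active means inhibition above the mean of compound-free control plate wells plus 3 SD, cut at about 14% in these data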;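 further: 0% = DMSO wells and 100% = wells with reference MMP-13 inhibitor after basal subtraction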
Candida biofilm: kills Candida albicans biofilms; inhibition, % at 6 µM; actives 0.14% (n = 85,000); AID 834; C. albicans biofilm + clotrimazole, Alamar Blue;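 active means inhibition above 20%; inactive means inhibition below 20%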;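 further: preformed 24 hr biofilms exposed to compound for 48 hr; 0% = biofilm without compound and 100% = blank killed by clotrimazole plus chlorhexidine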
AP complement: alternative pathway complement inhibition, orthogonal assay; Human serum alternative complement pathway, LPS-coated ELISA, C3 deposition; tested in compound mixtures; inhibition, % at 5 µM; actives 0.08% (n = 62,000);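 active means inhibition above 30% in each of the two pooled mixtures holding the compound, so the lower value exceeds 30%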;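 further: 0% = serum in Mg-EGTA without compound and 100% = EDTA serum blank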
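Test system: human serum complement alternative pathway, C3 deposition onto LPS / Medium: Mg2+-EGTA GVB++ buffer containing human serum at 1:15 dilution / Probe or stimulus: Plate-bound LPS / Times: 1 h at 37 °C / Signal: ELISA with HRP anti-human C3 antibody, TMB substrate, absorbance 450 nm / Measure: percent inhibition / Repeats: two pool placements per compound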
hDAT+cocaine: modulates human dopamine transporter uptake under cocaine | Q01959 | LLC-PK1 hDAT cells, [14C]-dopamine uptake with cocaine IC80; actives deviate in either direction | B-score at 10 µM | actives 1.3% (n = 110,000) | AID 449768;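 active means Z score or B-score, a plate-position-corrected score, falls beyond the plate's 99.7% confidence bounds, in either direction; inactive means both scores lie inside the 99.7% bounds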;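 further: scored against the spread of the other compound wells on the same plate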
Target sequence (Q01959 whole entry, looked up): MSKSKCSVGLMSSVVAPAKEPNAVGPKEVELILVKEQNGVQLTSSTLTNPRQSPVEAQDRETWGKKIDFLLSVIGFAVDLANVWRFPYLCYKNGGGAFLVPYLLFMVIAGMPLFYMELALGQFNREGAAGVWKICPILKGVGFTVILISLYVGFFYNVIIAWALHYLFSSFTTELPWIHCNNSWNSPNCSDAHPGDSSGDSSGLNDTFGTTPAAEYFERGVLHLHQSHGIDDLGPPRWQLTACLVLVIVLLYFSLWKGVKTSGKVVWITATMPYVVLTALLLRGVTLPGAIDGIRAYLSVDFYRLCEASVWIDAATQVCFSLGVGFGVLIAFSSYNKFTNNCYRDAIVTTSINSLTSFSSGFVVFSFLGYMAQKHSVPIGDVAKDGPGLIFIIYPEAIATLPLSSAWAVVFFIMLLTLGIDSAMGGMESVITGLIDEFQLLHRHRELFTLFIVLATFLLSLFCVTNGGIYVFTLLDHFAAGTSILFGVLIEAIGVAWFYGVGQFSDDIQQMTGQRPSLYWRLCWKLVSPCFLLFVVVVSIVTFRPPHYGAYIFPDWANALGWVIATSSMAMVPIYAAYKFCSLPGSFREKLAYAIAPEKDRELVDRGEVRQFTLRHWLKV
D1 allo mod: D1 dopamine receptor (human) allosteric modulation | B-score at 10 µM | actives 5.9% (n = 58,000) | HEK293 D1, CRE-luciferase, dopamine EC30 potentiation; actives deviate in either direction | P21728;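 active means luminescence count or its row- and column-corrected plate score outside the 99.7% band of the plate's sample wells, on either side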
D1 PAM confirm: D1 receptor (human) allosteric modulation, confirmed; shares compounds with D1 allo mod; HEK293 D1 CRE-luciferase, dopamine EC30 potentiation; active compounds read high; luminescence at 10 µM; actives 88% (n = 2,200); AID 642;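 active means luminescence in either of two replicates above the same-plate mean plus 3 SD of the low-dose dopamine control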
D1 ag no DA: D1 (human) signaling in absence of dopamine. shares compounds with D1 allo mod. HEK293 D1 CRE-luciferase, luminescence, no dopamine; active compounds read high. luminescence at 10 µM. actives 0.8% (n = 1,900); in the data active means luminescence above about 3900
Isoprot counter: counter-screen for D1 modulators: isoproterenol response in HEK293 cells | shares compounds with D1 allo mod | HEK293 D1 CRE-luciferase, isoproterenol EC30 counter-screen; active compounds read high | luminescence at 10 µM | actives 63% (n = 2,200) | AID 647;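 active means luminescence in either replicate above plate mean of wells with a partly effective reference agonist dose plus 3 SD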;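 further: isoproterenol raises cAMP through native beta-adrenoceptor Gs so signal bypasses D1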
* marks the source's active call; other numbers are inactive results; . = not tested or not shown.

SMILES	MMP13 inh	Candida biofilm	AP complement	hDAT+cocaine	D1 allo mod	D1 PAM confirm	D1 ag no DA	Isoprot counter
COC(=O)c1ccccc1NC(=O)c1ccc(NS(C)(=O)=O)cc1	4	5	9	0.44	8*	9992*	1724	3504*
CCOC(=O)C1=C(NC(=O)c2ccc(Br)o2)Nc2ccccc2N=C1	0	9	-12	1.1	19*	24204*	1580	5344*
CCN1C(=O)c2cccc3c(S(=O)(=O)Nc4ccccn4)ccc1c23	-2	0	-6	-0.27	2.5*	5724*	1712	2824
O=C1CC(c2ccccc2)Sc2ccccc2N1 (stereo unspecified)	-6	4	10	-0.59	26*	18012*	1352	3720*
NC(CS(=O)O)C(=O)O (stereo unspecified)	.	.	.	-1.2	.	.	.	.
CC(=O)N=c1c(C#N)cc2c(=O)n3cccc(C)c3nc2n1CC(C)C	-209	.	-2	.	0.11	.	.	.
CCOC(=O)C1=C(C)Nc2ncnn2C1/C=C/c1ccccc1 (stereo unspecified)	1	8	17	1.7	2.8*	11572*	1448	3632*
CCOC(=O)c1oc2ccccc2c1NC(=O)CN1CCN(C)CC1	-1	10	10	-0.78	3.5*	8308*	1680	3668*
COc1ccc(Br)cc1/C=N/NC(=O)c1nc(-c2ccccc2)n2c1CCCCC2	.	.	.	-0.83	.	.	.	.
CCOc1ccc(-c2cc3nc(C4CCN(C(=O)OC(C)(C)C)CC4)c(C(=O)O)cn3n2)cc1	-42	.	5	3.4*	13*	13012*	1592	5244*
CCC(=O)N1CCc2cc(S(=O)(=O)N3CCN(C(=O)c4ccco4)CC3)ccc21	0	7	13	-0.081	1.5	.	.	.
O=C(c1ccco1)N1CCN(S(=O)(=O)c2ccc3c(c2)CCN3C(=O)C2CCC2)CC1	0	-11	-13	0.89	2.6*	11588*	1732	4928*
COc1ccc(-c2noc(CSc3ccccc3)n2)cc1OC	11	6	-10	2.1	9.4*	8800*	1600	3028*
CC1(C)CC(=O)C=C(c2cccnc2)C1	.	.	.	0.041	.	.	.	.
CCOC(=O)c1c(NC(N)=O)sc(C)c1C	3	11	-4	-0.46	6.7*	11700*	1768	3492*
O=C1[C@H]2CCCC[C@H]2C(=O)N1CCCCN1CCN(c2nsc3ccccc23)CC1	.	.	.	-0.8	.	.	.	.
COc1cc(S(=O)(=O)N2CCCCCC2)ccc1-n1cnnn1	.	-2	.	-0.93	.	.	.	.
CCOC(=O)c1cc(-c2ccc(N)cc2)sc1N	-2	-2	7	0.19	10*	21552*	1580	3604*
Cc1cc(C)c2nc(SCCc3ccccc3)nc(C)c2c1	.	3	.	0.095	.	.	.	.
COc1ccc(Cl)cc1C(=O)CSc1nnnn1C1CCCCC1	.	8	.	-0.23	.	.	.	.
c1ccc(N(c2ccccc2)c2nc(-n3ccnc3)nc(-n3ccnc3)n2)cc1	1	10	4	1.2	5.7*	18076*	1612	4960*
COc1ccc(C2(C)NC(=O)N(Cc3cc(Cl)cc4c3OCOC4)C2=O)cc1OC (stereo unspecified)	3	10	0	0.55	10*	22312*	1836	5968*
C=CCSc1nc2ccccc2c(=O)[nH]1	3	6	10	0.94	3*	9580*	1792	3204
O=C1CSC(c2cn(-c3ccccc3)nc2-c2ccccc2)N1Cc1ccco1 (stereo unspecified)	4	-3	-7	-0.049	1.2	.	.	.
CCOC(=O)c1sc(NC(=O)CSc2n[nH]c(-c3ccc(Cl)cc3Cl)n2)c(C#N)c1C	.	4	.	0.36	.	.	.	.
SMILES	MMP13 inh	Candida biofilm	AP complement	hDAT+cocaine	D1 allo mod	D1 PAM confirm	D1 ag no DA	Isoprot counter
COc1ccc(-c2c3c(=O)n(C)c(=O)n(C)c3cn2-c2ccccc2)cc1	0	4	12	0.49	6.5*	12728*	1536	2772
Cc1ccnn2c(-c3ccccc3)c3c(=O)n(C)c(=O)n(C)c3c12	-3	4	2	-0.35	9.1*	12160*	1656	3604*
OCCNc1ncnc2c1c(-c1ccccc1)c(-c1ccccc1)n2Cc1ccco1	-129	.	-19	0.44	5.8*	8384*	1284	2856
CCOc1cc(CC(=O)N[C@@H](CC(C)C)c2ccccc2N2CCCCC2)ccc1C(=O)O	.	.	.	1.2	.	.	.	.
Oc1ccc(C[C@@H]2CNC(=S)N2CCCCC2CCCCC2)cc1	.	.	.	0.35	.	.	.	.
c1ccc(CCc2ccccc2-c2nc(-c3ccccn3)no2)cc1	4	3	-6	-0.85	-0.82	.	.	.
COc1cc(CN(C)CC(=O)c2[nH]c(C)c(C(C)=O)c2C)ccc1OC(F)F	3	.	1	1	5*	7936*	1244	4104*
CCc1ccc2oc(=O)cc(CN3CCOCC3)c2c1	6	1	-2	0.48	5.9*	13788*	1736	2892
COc1ccc(S(=O)(=O)NCCOc2ccccc2)cc1OC	-6	4	-3	-0.23	.	.	.	.
O=C(c1ccco1)N1CCN(c2ncnc3c(-c4ccccc4)nsc23)CC1	-5	5	1	0.11	-0.55	.	.	.
Cc1ccc(C2CC(=O)NC(SCC(=O)Nc3nccs3)=C2C#N)cc1 (stereo unspecified)	.	.	.	-0.86	.	.	.	.
Clc1ccc2[nH]c(-c3ccccc3)cc2c1	.	.	.	-0.12	.	.	.	.
CC(=O)Nc1ccc(-n2nnnc2SCC(=O)N2CCN(C(=O)c3ccco3)CC2)cc1	.	2	.	0.31	.	.	.	.
CCCn1c(CCc2ccccc2)nnc1SCC(=O)N1CCOCC1	3	-4	4	-0.27	3.2*	4772	1664	2068
COc1ccc(CSc2nnnn2Cc2ccccc2)cc1OC	3	2	9	1	3.6*	15068*	1692	4432*
CCOC(=O)c1sc(N(C)C)nc1-c1ccccc1	.	8	.	-0.31	.	.	.	.
C=CCn1c2ccccc2c2nnc(SCC(=O)NC(C(=O)OC)C(C)C)nc21 (stereo unspecified)	2	8	7	0.61	4.4*	7244*	1452	2732
O=C(O)CCC(=O)Nc1ccc(S(=O)(=O)Nc2nccs2)cc1	4	16	6	-0.79	0.4	.	.	.
CSC1=NC(NCCCO)c2c(sc3c2CC(C)(C)OC3)N1 (stereo unspecified)	-27	3	17	0.41	3.9*	11400*	1504	2884
CC(NC(=S)NCCc1ccccc1)C(c1cccs1)N1CCN(Cc2ccccc2)CC1 (stereo unspecified)	.	.	.	-0.97	.	.	.	.
